Test [1] deals with T1, Phosphodiesterase 4 (Homo sapiens, UniProt P27815+Q08499+Q07343+Q08493). The test is described as follows: Concentration to inhibit 50% of Phosphodiesterase 4 (PDE-4) from guinea pig macrophages. In kind it is protein assay, Cavia porcellus. To be noted: target entry is the homologue from another species. In outline: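 Enzyme source: homogenate of guinea pig peritoneal macrophages, Percoll-purified and adherence-selected, from Dunkin Hartley animals pretreated with horse serum. Two-step radioisotopic hydrolysis assay with 1 μM cAMP substrate in 20 mM Tris-HCl pH 8.0, 10 mM MgCl2, 4 mM 2-mercaptoethanol, 0.2 mM EGTA, 0.05 mg/mL BSA.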

Test [2] concerns the target T1, Phosphodiesterase 4. The test is described as follows: Binding affinity at Phosphodiesterase 4 by measuring displacement of (+/-)-[3H]- Rolipram to guinea pig brain membranes. In kind it is tissue-based, Cavia porcellus. The settings on record: target entry is the homologue from another species. The gist of the method: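 Guinea pig brain membranes (amount equal to 500 μg brain tissue per sample) incubated with 2 nM (±)-[3H]rolipram (24.7 Ci/mmol).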

The test system of test [3] is Canis familiaris. In words: Emetic effect in dogs at 3 mg/kg intravenous dose, 0 of 4 animals affected. In kind it is functional, Canis lupus familiaris.
Test [4] in a line: (§1) Inhibition of tumor necrosis factor alpha (TNF-alpha) release in murine endotoxemia model after peroral administration. The gist of the method: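 Male Balb/c mice, 20–25 g, were dosed orally in 0.25% methylcellulose/0.2% Tween-20 in water 4 h before an ip challenge with E. coli 055:B5 LPS at 30 μg/mouse. ED50 was taken from dose–response curves, n = 6 animals/group.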
For test [5], the system named is Canis familiaris. In words: Emetic effect in dogs at 0.03 mg/kg intravenous dose, 2 of 2 animals affected. In kind it is functional, Canis lupus familiaris. The gist of the method: (§2)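 Male and female beagles, 1–2 years old, 8–10 kg, food withheld the morning of testing. Compound in 100% DMSO given as a slow iv bolus into the cephalic vein over 30 s at 0.03 mL/kg. Dogs observed for up to 2 h or until emesis occurred. Usually 4 dogs (2 male, 2 female) per test.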

Test [6] relates to Canis familiaris. In words: Emetic effect in dogs at 0.01 mg/kg intravenous dose, 1 of 2 animals affected. In kind it is functional, Canis lupus familiaris. In outline: as §2
A short description of test [7]: as §1. The gist of the method: (§3)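 Male Balb/c mice, 20–25 g, dosed orally in 0.25% methylcellulose/0.2% Tween-20 in water 4 h before ip challenge with E. coli 055:B5 LPS at 30 μg/mouse. Serum TNF-α measured by ELISA. ED50 taken from dose–response curves, n = 6 mice/group.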
The source holds these as a separate data set.

In test [8] the test system is Canis familiaris. The test is described as follows: Emetic effect in dogs at 0.2 mg/kg intravenous dose, 2 of 2 animals affected. In kind it is functional, Canis lupus familiaris. In outline:
as §2

The test system of a further test is PBMC. The test is described as follows: Inhibition of TNF-alpha release from LPS-stimulated human mononuclear cells. The test is classed as functional, cell-based.
The nature of test [9]: Inhibition of tumor necrosis factor alpha (TNF-alpha) release in murine endotoxemia model after peroral administration at 30 mg/kg. The test is classed as organism-based. More on the design: dose 30 mg/kg.
The test system of test [10] is Canis familiaris. In words: Emetic effect in dogs at 1 mg/kg intravenous dose, 0 of 4 animals affected. In kind it is functional, Canis lupus familiaris. The gist of the method: as §2
Test [11] is described as follows: Inhibition of tumor necrosis factor alpha (TNF-alpha) release in murine endotoxemia model. The gist of the method:
as §3

Test [12] relates to Canis familiaris. The test is described as follows: Emetic effect in dogs at 0.7 mg/kg intravenous dose, 0 of 4 animals affected. The test is classed as functional, Canis lupus familiaris. In outline: as §2

SMILES strings stand for the structures.

By IC50 is commonly meant the concentration that gives 50% inhibition. Read a high IC50 as weaker potency in that assay. Usually Ki stands for the dissociation constant of the complex between target and ligand, obtained from inhibition or displacement. Usually ED50 stands for the midpoint of the dose-response relation. Higher therefore signals weaker potency. What is called inhibition is the drop in the measured response relative to a control, in per cent. Higher therefore signals a response far below the control.

The compound `COc1ccc(C2(Cc3ccncc3)C(=O)c3ccc(O)cc3C2=O)cc1OC1CCCC1` (stereo unspecified) came in with a half-maximal inhibitory concentration (IC50) against Phosphodiesterase 4 [1] of 100 nM. The Ki on Phosphodiesterase 4 [2] was determined as 45 nM.

Regarding `COc1ccc(C2(Cc3ccncc3)C(=O)c3ccc(OC(=O)N4CCC(N5CCCCC5)CC4)cc3C2=O)cc1OC1CCCC1` (stereo unspecified), the Ratio with Canis familiaris [3] is on record as 0. Further, the 50% effect level in [4] (ED50) was put at a dose of 15 mg/kg. Moreover, the IC50 on Phosphodiesterase 4 [1] stood at 30 nM. The compound also came in with a Ki on Phosphodiesterase 4 [2] of 20 nM.

For `COc1ccc(C2CNC(=O)C2)cc1OC1CCCC1` (stereo unspecified) [ROLIPRAM], the Ratio in the test on Canis familiaris [5] is recorded as 2; in the test on Canis familiaris [6] it was 1; with Canis familiaris [8], 2. This compound also returned a 50% effective dose (ED50) in test [7] of 8 mg/kg. This compound yielded an IC50 in the test on PBMC of 500 nM.

For the compound `COc1ccc(C2(Cc3ccccc3)C(=O)c3ccccc3C2=O)cc1OC1CCCC1`, at Phosphodiesterase 4 [1], the half-maximal inhibitory concentration (IC50) is recorded as 500 nM. This compound returned a Ki at Phosphodiesterase 4 [2] of 2300 nM.

Take `COc1ccc(C2(Cc3ccncc3)Cc3ccccc3C2)cc1OC1CCCC1`: the IC50 on Phosphodiesterase 4 [1] turned out to be 750 nM. Also, the inhibition constant Ki on Phosphodiesterase 4 [2] worked out at 1600 nM.

For `COc1ccc(C2(Cc3ccncc3)C(O)c3ccccc3C2O)cc1OC1CCCC1` (stereo unspecified), the 50% inhibitory concentration (IC50) against Phosphodiesterase 4 [1] is reported as > 10000 nM. In addition, the inhibition constant (Ki) at Phosphodiesterase 4 [2] is > 10000 nM.

On Phosphodiesterase 4 [1], `COc1ccc(C2(Cc3ccncc3)C(=O)c3ccc(OCC(=O)O)cc3C2=O)cc1OC1CCCC1` (stereo unspecified) yielded a 50% inhibitory concentration (IC50) of 50 nM. The compound further showed a Ki at Phosphodiesterase 4 [2] of 20 nM.

`COc1ccc(C2(Cc3ccc(O)cc3)C(=O)c3ccccc3C2=O)cc1OC1CCCC1` registered an IC50 against Phosphodiesterase 4 [1] of 70 nM. For the same compound, at Phosphodiesterase 4 [2], the inhibition constant Ki is on record as 260 nM.

`COc1ccc(C2(Cc3ccncc3)C(=O)c3ccc(OCc4ccccc4)cc3C2=O)cc1OC1CCCC1` (stereo in doubt; (+)-17) came in with a 50% inhibitory concentration (IC50) against Phosphodiesterase 4 [1] of 6 nM. Besides, the Ki at Phosphodiesterase 4 [2] was 20 nM.

As to `COc1ccc(C2(Cc3c(Cl)cncc3Cl)C(=O)c3ccccc3C2=O)cc1OC1CCCC1`, the 50% inhibitory concentration (IC50) against Phosphodiesterase 4 [1] was 3000 nM. Moreover, the inhibitory constant (Ki) at Phosphodiesterase 4 [2] is reported as 1700 nM.

Regarding `CCOc1ccc2c(c1)C(=O)C(Cc1ccncc1)(c1ccc(OC)c(OC3CCCC3)c1)C2=O` (stereo unspecified), on Phosphodiesterase 4 [1], the half-maximal inhibitory concentration (IC50) was found to be 12 nM. This compound also had a Ki on Phosphodiesterase 4 [2] of 20 nM.

The compound `COc1ccc(C2(Cc3ccncc3)C(=O)c3ccc(OCc4ccccc4)cc3C2=O)cc1OC1CCCC1` (stereo in doubt; (+)-18) gave an IC50 against Phosphodiesterase 4 [1] of 30 nM. Besides, at Phosphodiesterase 4 [2], the inhibitory constant (Ki) was found to be 20 nM.

For `COc1ccc(C2(Cc3ccncc3)C(=O)c3ccccc3C2=O)cc1OC1CCCC1`, the half-inhibitory concentration (IC50) was found to be 30 nM against Phosphodiesterase 4 [1] and 200 nM with PBMC. Further, the inhibition in test [9] worked out at 0%. The compound also registered a Ki at Phosphodiesterase 4 [2] of 10 nM.

The compound `COc1ccc(C2(Cc3ccncc3)C(=O)c3ccc(OCc4ccncc4)cc3C2=O)cc1OC1CCCC1` (stereo unspecified) displayed an IC50 at Phosphodiesterase 4 [1] of 14 nM. Also, at Phosphodiesterase 4 [2], the Ki is 30 nM.

The compound `COc1ccc(C2(Cc3cc[n+]([O-])cc3)C(=O)c3ccccc3C2=O)cc1OC1CCCC1` came in with an IC50 against Phosphodiesterase 4 [1] of 50 nM. Further, the Ki at Phosphodiesterase 4 [2] was 20 nM.

Compound `COc1ccc(C2(Cc3ccncc3)Cc3cc(OCc4ccccc4)ccc3C2=O)cc1OC1CCCC1` (stereo unspecified) gave a half-maximal inhibitory concentration (IC50) at Phosphodiesterase 4 [1] of 20 nM. The inhibition constant Ki on Phosphodiesterase 4 [2] was determined as 60 nM.

`COc1ccc(C2(Cc3ccncc3)C(=O)c3ccc(OCc4ccccc4)cc3C2=O)cc1OC1CCCC1` (single isomer, unassigned; (+)) [listing 1 of 2 here] had an inhibition in [9] of 40%.

As for `COc1ccc([C@H](Cc2ccncc2)c2ccccc2)cc1OC1CCCC1` [CDP840], the Ratio in the test on Canis familiaris [10] worked out at 0. In addition, in [11], it took a dose of 25 mg/kg to reach the 50% effect level (ED50).

`COc1ccc(C2(Cc3ccncc3)C(=O)c3ccc(OC4CCN(C)CC4)cc3C2=O)cc1OC1CCCC1` (stereo unspecified) came in with a concentration for half-maximal inhibition (IC50) on Phosphodiesterase 4 [1] of 30 nM. The compound further displayed an inhibition constant (Ki) at Phosphodiesterase 4 [2] of 60 nM.

Turning to `COc1ccc(C2C(=O)c3ccccc3C2=O)cc1OC1CCCC1`, on Phosphodiesterase 4 [1], the half-inhibitory concentration (IC50) is recorded as > 10000 nM. For the same compound, on Phosphodiesterase 4 [2], the inhibition constant (Ki) is listed as > 10000 nM.

As to `COc1ccc(C2(Cc3ccncc3)C(=O)c3ccc(OCc4ccccc4)cc3C2=O)cc1OC1CCCC1` (single isomer, unassigned; (+)) [listing 2 of 2 here], the Ratio in the test with Canis familiaris [3] and in the test with Canis familiaris [12] was 0 in each case. For the same compound, the figures for the half-inhibitory concentration (IC50) against Phosphodiesterase 4 [1] and with PBMC were 4 nM and 200 nM, respectively. On Phosphodiesterase 4 [2], the inhibition constant Ki is 20 nM.
